Measured values reported in ChEMBL document CHEMBL1268911, “Novel agonists and antagonists for human protease activated receptor 2” (J Med Chem, 2010).
Active and inactive are the calls of the source. No cut-off for these calls is given here.

target: Proteinase-activated receptor 2 (Homo sapiens) (UniProt P55085); test: Agonist activity at PAR2 receptor in human HT-29 cells assessed as induction of intracellular calcium release at 50 uM relative to […]; format: functional, cell-based; settings: not given
Procedure, shortened: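 HT29 cells loaded with Fluo-3 AM in HBSS/HEPES/probenecid, pH 7.4. Compounds were tested at one concentration, 50 μM, and Ca2+ release (ex 495/em 520 nm, 60 s read) was expressed relative to 2-furoyl-LIGRLI-NH2 at the same concentration.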

| Activity | Structure (SMILES) |
| --- | --- |
| 19% | CC(C)C[C@H](NC(=O)c1ccco1)C(=O)N[C@@H](Cc1ccc(F)cc1)C(N)=O |
| 22% | CC(C)C[C@H](NC(=O)c1ccco1)C(=O)N[C@@H](Cc1ccccc1)C(N)=O |
| 12% | CC[C@H](C)[C@H](NC(=O)[C@@H](NC(=O)c1ccco1)C1CCCCC1)C(N)=O |
| 67% | CC[C@H](C)[C@H](NC(=O)[C@H](Cc1ccccc1)NC(=O)c1ccco1)C(N)=O |
| 38% | CC[C@H](C)[C@H](NC(=O)[C@H](CC(C)C)NC(=O)c1ccco1)C(N)=O |
| 58% | CC[C@H](C)[C@H](NC(=O)[C@H](CC1CCCCC1)NC(=O)c1ccco1)C(N)=O |
| 43% | CC(C)C[C@H](NC(=O)c1ccco1)C(=O)N[C@@H](CC1CCCCC1)C(N)=O |

target: T1, Proteinase-activated receptor 1 (Homo sapiens) (UniProt P25116); test: Agonist activity at human PAR1 receptor in HEK293 cells relative to TFLLR-NH2; format: functional, cell-based; settings: not given
T1 sequence (whole entry): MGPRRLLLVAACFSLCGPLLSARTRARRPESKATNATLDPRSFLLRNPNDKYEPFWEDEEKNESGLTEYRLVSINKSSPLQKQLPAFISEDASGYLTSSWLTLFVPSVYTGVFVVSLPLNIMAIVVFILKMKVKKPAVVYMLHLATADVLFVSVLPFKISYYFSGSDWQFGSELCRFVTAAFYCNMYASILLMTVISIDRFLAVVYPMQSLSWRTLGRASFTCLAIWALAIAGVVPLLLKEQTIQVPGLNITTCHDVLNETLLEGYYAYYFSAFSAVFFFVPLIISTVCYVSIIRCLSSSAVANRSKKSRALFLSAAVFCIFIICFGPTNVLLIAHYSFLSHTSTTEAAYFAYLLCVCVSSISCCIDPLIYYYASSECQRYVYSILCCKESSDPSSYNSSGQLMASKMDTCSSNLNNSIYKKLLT

| Activity | Structure (SMILES) |
| --- | --- |
| Active | CC[C@H](C)[C@H](NC(=O)[C@H](Cc1ccccc1)NC(=O)c1ccco1)C(N)=O |

target: T2, Proteinase-activated receptor 2 (Homo sapiens, UniProt P55085); test: Agonist activity at human PAR2 receptor in HEK293 cells assessed as induction of intracellular calcium release; format: functional, cell-based; settings: not given
T2 sequence (P55085 whole entry): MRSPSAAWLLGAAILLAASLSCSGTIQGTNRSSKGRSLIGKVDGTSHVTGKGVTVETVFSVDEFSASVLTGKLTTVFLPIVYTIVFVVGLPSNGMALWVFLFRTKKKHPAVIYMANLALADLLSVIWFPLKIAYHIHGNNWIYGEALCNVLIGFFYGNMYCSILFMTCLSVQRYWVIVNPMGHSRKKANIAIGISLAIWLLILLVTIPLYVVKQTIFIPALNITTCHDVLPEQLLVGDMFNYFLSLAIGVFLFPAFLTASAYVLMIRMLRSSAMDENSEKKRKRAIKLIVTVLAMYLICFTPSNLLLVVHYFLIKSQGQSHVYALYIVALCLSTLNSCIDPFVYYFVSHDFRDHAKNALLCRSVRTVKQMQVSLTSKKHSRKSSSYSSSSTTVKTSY

| EC50 | Structure (SMILES) |
| --- | --- |
| > 100 µM | CC[C@H](C)[C@H](NC(=O)[C@H](CC1CCCCC1)NC(=O)c1cnccn1)C(N)=O |
| > 100 µM | CC[C@H](C)[C@H](NC(=O)[C@H](CC1CCCCC1)NC(=O)c1coc(C)n1)C(N)=O |
| > 50 µM | CC[C@H](C)[C@H](NC(=O)[C@H](CC1CCCCC1)NC(=O)c1ccco1)C(N)=O |

target: T2, Proteinase-activated receptor 2; test: Agonist activity at PAR2 receptor in human HT-29 cells assessed as induction of intracellular calcium release; format: functional, cell-based; settings: not given

| Structure (SMILES) | EC50 |
| --- | --- |
| CC[C@H](C)[C@H](NC(=O)[C@H](CC1CCCCC1)NC(=O)c1ccno1)C(=O)N1CCC(C(=O)N2CCC(CN)CC2)CC1 | 13.7 µM |
| CC[C@H](C)[C@H](NC(=O)[C@H](CC1CCCCC1)NC(=O)c1ccno1)C(=O)N1CCCCC1C(=O)N1CCC(CN)CC1 (stereo partly specified) | 7.1 µM |
| CC[C@H](C)[C@H](NC(=O)[C@H](CC1CCCCC1)NC(=O)c1ccno1)C(=O)NC1CCN([C@@H](CC(C)C)C(=O)N2CCC(CN)CC2)C1=O (stereo partly specified) | 13.5 µM |
| CC[C@H](C)[C@H](NC(=O)[C@H](CC1CCCCC1)NC(=O)c1ccno1)C(=O)N1CCCC(C(=O)N2CCC(CN)CC2)C1 (stereo partly specified) | 17.1 µM |

More lines, now with the values ahead:

| EC50 | Structure (SMILES) |
| --- | --- |
| 1.1 µM | CC[C@H](C)[C@H](NC(=O)[C@H](CC1CCCCC1)NC(=O)c1ccno1)C(=O)NCc1ccc(C(=O)N2CCC(CN)CC2)cc1 |
| > 50 µM | CC[C@H](C)[C@H](NC(=O)[C@H](CC1CCCCC1)NC(=O)c1ccno1)C(=O)Nc1ccc(C(=O)N2CCC(CN)CC2)cc1 |
| 2.2 µM | CC[C@H](C)[C@H](NC(=O)[C@H](CC1CCCCC1)NC(=O)c1ccno1)C(=O)Nc1cccc(C(=O)N2CCC(CN)CC2)c1 |

same assay, conditions: ht-29

| EC50 | Structure (SMILES) |
| --- | --- |
| 6.1 µM | CC[C@H](C)[C@H](NC(=O)[C@H](CC1CCCCC1)NC(=O)c1ccno1)C(=O)N[C@H]1CCC2SC[C@@H](C(=O)N3CCC(CN)CC3)N2C1=O (stereo partly specified) |

target: T2, Proteinase-activated receptor 2; test: Antagonist activity at PAR2 receptor in human HT-29 cells assessed as inhibition of intracellular calcium release; format: functional, cell-based; settings: read-out: IC50

| IC50 | Structure (SMILES) |
| --- | --- |
| 57 µM | CC[C@H](C)[C@H](NC(=O)[C@H](CC1CCCCC1)NC(=O)c1ccno1)C(=O)Nc1ccc(CC(=O)N2CCOCC2)cc1 |

same assay, conditions: read-out: pIC50 (converted)

| IC50 | Structure (SMILES) |
| --- | --- |
| 7.94 µM | CC[C@H](C)[C@H](NC(=O)[C@H](CC1CCCCC1)NC(=O)c1ccno1)C(=O)N1CCC2(CCc3ccccc32)CC1 |

target: Proteinase-activated receptor 2 (Homo sapiens) (UniProt P55085); test: Antagonist activity at PAR2 receptor in human HT-29 cells assessed as inhibition of intracellular calcium release at 5 uM relative to SLIGRLI-NH2; format: functional, cell-based; design: scale not given: the % may be the effect or the level left; settings: not given
Procedure, shortened: (§1)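 Single-point inhibition in Fluo-3-loaded HT29 cells. Antagonist was given at 5 or 50 μM before 2.5 μM SLIGRLI-NH2. Calcium efflux was read as fluorescence and expressed as percent inhibition, with 100% meaning complete block.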

| Activity | Structure (SMILES) |
| --- | --- |
| 40% | CC[C@H](C)[C@H](NC(=O)[C@H](CC1CCCCC1)NC(=O)c1ccno1)C(=O)N1CCC2(CCc3ccccc32)CC1 |
| 40% | CC[C@H](C)[C@H](NC(=O)[C@H](CC1CCCCC1)NC(=O)c1ccno1)C(=O)N1CCc2ccccc2C1 |
| 40% | CC[C@H](C)[C@H](NC(=O)[C@H](CC1CCCCC1)NC(=O)c1ccno1)C(=O)N1CCN(c2ccccc2)CC1 |
| 40% | CC[C@H](C)[C@H](NC(=O)[C@H](CC1CCCCC1)NC(=O)c1ccno1)C(=O)Nc1ccccc1-c1ccccc1 |
| 40% | CC[C@H](C)[C@H](NC(=O)[C@H](CC1CCCCC1)NC(=O)c1ccno1)C(=O)N1CCN(c2ccccc2C)CC1 |
| 40% | CC[C@H](C)[C@H](NC(=O)[C@H](CC1CCCCC1)NC(=O)c1ccno1)C(=O)Nc1cccc2ccccc12 |

target: Proteinase-activated receptor 2 (Homo sapiens) (UniProt P55085); test: Antagonist activity at PAR2 receptor in human HT-29 cells assessed as inhibition of intracellular calcium release at 50 uM relative to SLIGRLI-NH2; format: functional, cell-based; settings: not given; procedure, shortened: as §1

| inhibition | Structure (SMILES) |
| --- | --- |
| Active | CC[C@H](C)[C@H](NC(=O)[C@H](CC1CCCCC1)NC(=O)c1ccno1)C(=O)N1CCC2(CCc3ccccc32)CC1 |

target: Proteinase-activated receptor 2 (Homo sapiens) (UniProt P55085); test: Agonist activity at PAR2 receptor in human HT-29 cells assessed as induction of intracellular calcium release at 1 uM relative to SLIGRLI-NH2; format: functional, cell-based; settings: not given
Procedure, shortened: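 HT29 cells, Fluo-3 AM loaded, in HBSS/HEPES/probenecid buffer pH 7.4 with 2% DMSO final. Each agonist given once at 1 μM. Fluorescence (ex 495/em 520 nm) was read over 60 s after addition, and iCa2+ release was compared with SLIGRLI-NH2.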

| Activity | Structure (SMILES) |
| --- | --- |
| 130% | CC[C@H](C)[C@H](NC(=O)[C@H](CC1CCCCC1)NC(=O)c1ccno1)C(=O)NCCC(=O)Nc1ccc(CCN)cc1 |
| 181% | CC[C@H](C)[C@H](NC(=O)[C@H](CC1CCCCC1)NC(=O)c1ccno1)C(=O)NCCCCC(=O)N1CCC(CN)CC1 |
| 130% | CC[C@H](C)[C@H](NC(=O)[C@H](CC1CCCCC1)NC(=O)c1ccno1)C(=O)NCCCCC(=O)NCc1cccnc1 |
| 97% | CC[C@H](C)[C@H](NC(=O)[C@H](CC1CCCCC1)NC(=O)c1ccno1)C(=O)NCCC(=O)N1CCC(CN)CC1 |
| 142% | CC[C@H](C)[C@H](NC(=O)[C@H](CC1CCCCC1)NC(=O)c1ccno1)C(=O)NCCCCC(=O)Nc1ccc(CCN)cc1 |
| 57% | CC[C@H](C)[C@H](NC(=O)[C@H](CC1CCCCC1)NC(=O)c1ccno1)C(=O)NCCCN |
| 122% | CC[C@H](C)C(NC(=O)[C@H](CC1CCCCC1)NC(=O)c1ccno1)C(=O)NCCC(=O)NCc1cccnc1 (single isomer, unassigned) |
| 60% | CC[C@H](C)[C@H](NC(=O)[C@H](CC1CCCCC1)NC(=O)c1ccno1)C(=O)NCCCCCN |
